From publication PMC9116722 (Cancer chemotherapy and pharmacology, 2022)

Experiment: Adverse events
Format: in vivo, human
In short: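 Patients with germline BRCA-mutated cancers, or BRCA-wildtype TNBC or platinum-refractory ovarian cancer, took oral drug continuously twice daily in 28-day cycles. There were nine dose levels from 50 to 500 mg BID under 3+3 escalation, run separately per cohort after the first DLT. Toxicities were graded by CTCAE v4.0, with DLTs assessed during cycle 1.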

With `C[C@]1(c2nc3c(C(N)=O)cccc3[nH]2)CCCN1` [veliparib] the “Hypophosphatemia, Grade 2” value (BRCAmut and BRCAwt combined) was 4 (4) number of patients (%), the “Hypophosphatemia, Grade 3” value (BRCAmut and BRCAwt combined) was 2 (2) number of patients (%) and the “Hypophosphatemia, Grade 4” value (BRCAmut and BRCAwt combined) was 0 (0) number of patients (%). The “Insomnia, Any Grade” value (BRCAmut and BRCAwt combined) was 7 (7) number of patients (%), the “Insomnia, Grade 1” value (BRCAmut and BRCAwt combined) was 6 (6) number of patients (%) and the “Insomnia, Grade 2” value (BRCAmut and BRCAwt combined) was 1 (1) number of patients (%). For the same compound, the “Insomnia, Grade 3” value (BRCAmut and BRCAwt combined) was 0 (0) number of patients (%), the “Insomnia, Grade 4” value (BRCAmut and BRCAwt combined) was 0 (0) number of patients (%) and the “Lymphocyte count decreased, Any Grade” value (BRCAmut and BRCAwt combined) was 37 (38) number of patients (%). For the same compound, the “Lymphocyte count decreased, Grade 1” value (BRCAmut and BRCAwt combined) was 7 (7) number of patients (%), the “Lymphocyte count decreased, Grade 2” value (BRCAmut and BRCAwt combined) was 15 (15) number of patients (%) and the “Lymphocyte count decreased, Grade 3” value (BRCAmut and BRCAwt combined) was 14 (14) number of patients (%). The “Lymphocyte count decreased, Grade 4” value (BRCAmut and BRCAwt combined) was 1 (1) number of patients (%), the “Myalgia, Any Grade” value (BRCAmut and BRCAwt combined) was 5 (5) number of patients (%) and the “Myalgia, Grade 1” value (BRCAmut and BRCAwt combined) was 4 (4) number of patients (%). The “Myalgia, Grade 2” value (BRCAmut and BRCAwt combined) was 1 (1) number of patients (%), the “Myalgia, Grade 3” value (BRCAmut and BRCAwt combined) was 0 (0) number of patients (%) and the “Myalgia, Grade 4” value (BRCAmut and BRCAwt combined) was 0 (0) number of patients (%). For the same compound, the “Nausea, Any Grade” value (BRCAmut and BRCAwt combined) was 64 (65) number of patients (%), the “Nausea, Grade 1” value (BRCAmut and BRCAwt combined) was 42 (43) number of patients (%) and the “Nausea, Grade 2” value (BRCAmut and BRCAwt combined) was 20 (20) number of patients (%). For the same compound, the “Nausea, Grade 3” value (BRCAmut and BRCAwt combined) was 2 (2) number of patients (%), the “Nausea, Grade 4” value (BRCAmut and BRCAwt combined) was 0 (0) number of patients (%) and the “Neutrophil count decreased, Any Grade” value (BRCAmut and BRCAwt combined) was 17 (17) number of patients (%). For the same compound, the “Neutrophil count decreased, Grade 1” value (BRCAmut and BRCAwt combined) was 13 (13) number of patients (%), the “Neutrophil count decreased, Grade 2” value (BRCAmut and BRCAwt combined) was 4 (4) number of patients (%) and the “Neutrophil count decreased, Grade 3” value (BRCAmut and BRCAwt combined) was 0 (0) number of patients (%). For the same compound, the “Neutrophil count decreased, Grade 4” value (BRCAmut and BRCAwt combined) was 0 (0) number of patients (%), the “Platelet count decreased, Any Grade” value (BRCAmut and BRCAwt combined) was 18 (18) number of patients (%) and the “Platelet count decreased, Grade 1” value (BRCAmut and BRCAwt combined) was 14 (14) number of patients (%). For the same compound, the “Platelet count decreased, Grade 2” value (BRCAmut and BRCAwt combined) was 3 (3) number of patients (%), the “Platelet count decreased, Grade 3” value (BRCAmut and BRCAwt combined) was 0 (0) number of patients (%) and the “Platelet count decreased, Grade 4” value (BRCAmut and BRCAwt combined) was 1 (1) number of patients (%). For the same compound, the “Vomiting, Any Grade” value (BRCAmut and BRCAwt combined) was 32 (33) number of patients (%), the “Vomiting, Grade 1” value (BRCAmut and BRCAwt combined) was 25 (26) number of patients (%) and the “Vomiting, Grade 2” value (BRCAmut and BRCAwt combined) was 7 (7) number of patients (%). The “White blood cell decreased, Any Grade” value (BRCAmut and BRCAwt combined) was 27 (28) number of patients (%), the “White blood cell decreased, Grade 1” value (BRCAmut and BRCAwt combined) was 20 (20) number of patients (%) and the “White blood cell decreased, Grade 2” value (BRCAmut and BRCAwt combined) was 7 (7) number of patients (%). The “White blood cell decreased, Grade 3” value (BRCAmut and BRCAwt combined) was 0 (0) number of patients (%), the “White blood cell decreased, Grade 4” value (BRCAmut and BRCAwt combined) was 0 (0) number of patients (%) and the “grade 3/4 decreased lymphocyte count” value (BRCAmut group) was 14%. The “incidence of grade 3/4 toxicity” value (BRCAmut group) was 24%, the “Abdominal pain, Grade 3” value (BRCAmut, DL1 50/50 mg AM/PM) was 0 number of patients (%) and the “Alkaline phosphatase increased, Grade 3” value (BRCAmut, DL1 50/50 mg AM/PM) was 1 (14) number of patients (%). For the same compound, the “Anemia, Grade 3” value (BRCAmut, DL1 50/50 mg AM/PM) was 0 number of patients (%), the “Anemia, Grade 4” value (BRCAmut, DL1 50/50 mg AM/PM) was 0 number of patients (%) and the “Any Grade 3/4 toxicity” value (BRCAmut, DL1 50/50 mg AM/PM) was 1 (14) number of patients (%). For the same compound, the “Any Grade 3 toxicity” value (BRCAmut, DL1 50/50 mg AM/PM) was 1 (14) number of patients (%), the “Any Grade 4 toxicity” value (BRCAmut, DL1 50/50 mg AM/PM) was 0 number of patients (%) and the “Appendicitis, Grade 3” value (BRCAmut, DL1 50/50 mg AM/PM) was 0 number of patients (%). The “Aspartate aminotransferase increased, Grade 3” value (BRCAmut, DL1 50/50 mg AM/PM) was 1 (14) number of patients (%), the “Dehydration, Grade 3” value (BRCAmut, DL1 50/50 mg AM/PM) was 0 number of patients (%) and the “Dyspnea, Grade 4” value (BRCAmut, DL1 50/50 mg AM/PM) was 0 number of patients (%). For the same compound, the “Fatigue, Grade 3” value (BRCAmut, DL1 50/50 mg AM/PM) was 0 number of patients (%), the “Headache, Grade 3” value (BRCAmut, DL1 50/50 mg AM/PM) was 0 number of patients (%) and the “Hypophosphatemia, Grade 3” value (BRCAmut, DL1 50/50 mg AM/PM) was 0 number of patients (%). The “Lymphocyte count decreased, Grade 3” value (BRCAmut, DL1 50/50 mg AM/PM) was 0 number of patients (%), the “Lymphocyte count decreased, Grade 4” value (BRCAmut, DL1 50/50 mg AM/PM) was 0 number of patients (%) and the “Nausea, Grade 3” value (BRCAmut, DL1 50/50 mg AM/PM) was 0 number of patients (%). For the same compound, the “Platelet count decreased, Grade 4” value (BRCAmut, DL1 50/50 mg AM/PM) was 0 number of patients (%), the “Thromboembolic event, Grade 3” value (BRCAmut, DL1 50/50 mg AM/PM) was 0 number of patients (%) and the “Thromboembolic event, Grade 4” value (BRCAmut, DL1 50/50 mg AM/PM) was 0 number of patients (%). For the same compound, the “Urinary tract infection, Grade 3” value (BRCAmut, DL1 50/50 mg AM/PM) was 0 number of patients (%), the “Abdominal pain, Grade 3” value (BRCAmut, DL2 100/50 mg AM/PM) was 0 number of patients (%) and the “Alkaline phosphatase increased, Grade 3” value (BRCAmut, DL2 100/50 mg AM/PM) was 0 number of patients (%). For the same compound, the “Anemia, Grade 3” value (BRCAmut, DL2 100/50 mg AM/PM) was 0 number of patients (%), the “Anemia, Grade 4” value (BRCAmut, DL2 100/50 mg AM/PM) was 0 number of patients (%) and the “Any Grade 3/4 toxicity” value (BRCAmut, DL2 100/50 mg AM/PM) was 1 (33) number of patients (%). The “Any Grade 3 toxicity” value (BRCAmut, DL2 100/50 mg AM/PM) was 0 number of patients (%), the “Any Grade 4 toxicity” value (BRCAmut, DL2 100/50 mg AM/PM) was 1 (33) number of patients (%) and the “Appendicitis, Grade 3” value (BRCAmut, DL2 100/50 mg AM/PM) was 0 number of patients (%). For the same compound, the “Aspartate aminotransferase increased, Grade 3” value (BRCAmut, DL2 100/50 mg AM/PM) was 0 number of patients (%), the “Dehydration, Grade 3” value (BRCAmut, DL2 100/50 mg AM/PM) was 0 number of patients (%) and the “Dyspnea, Grade 4” value (BRCAmut, DL2 100/50 mg AM/PM) was 0 number of patients (%). For the same compound, the “Fatigue, Grade 3” value (BRCAmut, DL2 100/50 mg AM/PM) was 0 number of patients (%), the “Headache, Grade 3” value (BRCAmut, DL2 100/50 mg AM/PM) was 0 number of patients (%) and the “Hypophosphatemia, Grade 3” value (BRCAmut, DL2 100/50 mg AM/PM) was 0 number of patients (%). The “Lymphocyte count decreased, Grade 3” value (BRCAmut, DL2 100/50 mg AM/PM) was 0 number of patients (%), the “Lymphocyte count decreased, Grade 4” value (BRCAmut, DL2 100/50 mg AM/PM) was 0 number of patients (%) and the “Nausea, Grade 3” value (BRCAmut, DL2 100/50 mg AM/PM) was 0 number of patients (%). The “Platelet count decreased, Grade 4” value (BRCAmut, DL2 100/50 mg AM/PM) was 0 number of patients (%), the “Thromboembolic event, Grade 3” value (BRCAmut, DL2 100/50 mg AM/PM) was 0 number of patients (%) and the “Thromboembolic event, Grade 4” value (BRCAmut, DL2 100/50 mg AM/PM) was 1 (33) number of patients (%). The “Urinary tract infection, Grade 3” value (BRCAmut, DL2 100/50 mg AM/PM) was 0 number of patients (%), the “Abdominal pain, Grade 3” value (BRCAmut, DL3 100/100 mg AM/PM) was 0 number of patients (%) and the “Alkaline phosphatase increased, Grade 3” value (BRCAmut, DL3 100/100 mg AM/PM) was 0 number of patients (%).
